Consider four compounds from ChEMBL document CHEMBL2021780, “Antineoplastic agents. 548. Synthesis of iodo- and diiodocombstatin phosphate prodrugs” (J Nat Prod, 2012).

In data set [1] the test system is HUVEC. In words: Antiangiogenic activity in HUVEC assessed as reduction of cord length at 0.001 ug/ml after 24 hrs by matrigel assay relative to control. In kind it is functional. Conditions: Homo sapiens. The method, boiled down: (§1)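 Commercial HUVECs grown in EGM-2 were seeded at 2 × 10⁵ cells/mL onto Matrigel, which had been polymerized 15 min at rt and then 30 min at 37 °C, per NCI DTP protocol. Compound was added and cells were incubated 24 h, then imaged by inverted microscopy. Cord length and junction number were scored against untreated control on a scale from − (none) to +++ (same as control), with ++ = 50% of control.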

Data set [2] concerns HUVEC. In words: Antiangiogenic activity in HUVEC assessed as reduction of cord length at 0.1 ug/ml after 24 hrs by matrigel assay relative to control. The format is functional, cell-based. Conditions: Homo sapiens. The method, boiled down:
as §1

Data set [3] concerns HUVEC. In words: Antiangiogenic activity in HUVEC assessed as reduction of cord length at 1 ug/ml after 24 hrs by matrigel assay relative to control. The format is functional, cell-based. Conditions: Homo sapiens. The method, boiled down:
as §1

The test system of data set [4] is HUVEC. In words: Antiangiogenic activity in HUVEC assessed as reduction of number of junctions at 0.001 ug/ml after 24 hrs by matrigel assay relative to control. In kind it is functional. The following applies: Homo sapiens. The method, boiled down: as §1
For data set [5], the system named is HUVEC. In words: Antiangiogenic activity in HUVEC assessed as reduction of number of junctions at 0.1 ug/ml after 24 hrs by matrigel assay relative to control. The format is functional, cell-based. Conditions: Homo sapiens. The method, boiled down: as §1
Data set [6] concerns HUVEC. In words: Antiangiogenic activity in HUVEC assessed as reduction of number of junctions at 1 ug/ml after 24 hrs by matrigel assay relative to control. Conditions: Homo sapiens. In kind it is functional, cell-based. The method, boiled down: as §1
Data set [7] can be described thus: Solubility of the compound in water. Conditions: buffer. The format is physicochemical. The method, boiled down:
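Solubility expressed as amount dissolving in 1 mL H₂O at 25 °C.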

The test system of another data set is P388. Nature of the data set: Growth inhibition of mouse P388 cells after 48 hrs by Z1 Beckman/Coulter particle counter analysis. The following applies: P388, 48 h, read-out: ED50 (the source's name). In kind it is functional. The method, boiled down: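 Mouse P388 leukemia cells were incubated 24 h in 10% horse serum/Fisher medium, then exposed 48 h to serial compound dilutions. ED50 was calculated from cell counts on a Coulter Z1 particle counter.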

For the next data set, the system named is BXPC-3. Nature of the data set: Growth inhibition of human BxPC3 cells after 48 hrs by sulforhodamine B assay. In kind it is functional. Conditions: BXPC-3, 48 h. The method, boiled down: (§2)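 NCI sulforhodamine B assay. Cells were seeded in 5% FBS/RPMI-1640 and incubated 24 h. Serial compound dilutions were then added for 48 h. Cells were fixed with trichloroacetic acid, stained with SRB and read by microplate reader. GI50 is the concentration giving 50% reduction in net protein increase, calculated from optical density data.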
For orientation: The SRB assay estimates cell density from bound dye.

The test system of the next data set is MCF7. In words: Growth inhibition of human MCF7 cells after 48 hrs by sulforhodamine B assay. The format is functional. Conditions: MCF7, 48 h. The method, boiled down: as §2
The subject of a further data set is NCI-H460. Nature of the data set: Growth inhibition of human NCI-H460 cells after 48 hrs by sulforhodamine B assay. In kind it is functional. The following applies: NCI-H460, 48 h. The method, boiled down:
as §2

The test system of a further data set is KM-20L2. In words: Growth inhibition of human KM20L2 cells after 48 hrs by sulforhodamine B assay. In kind it is functional. Conditions: KM-20L2, 48 h. The method, boiled down:
as §2

Another data set concerns DU-145. In words: Growth inhibition of human DU145 cells after 48 hrs by sulforhodamine B assay. The format is functional. Conditions: DU-145, 48 h. The method, boiled down: as §2
The test system of data set [8] is HUVEC. Nature of the data set: Antiangiogenic activity in HUVEC assessed as cell growth inhibition after 48 hrs by sulforhodamine B assay. In kind it is functional, cell-based. The following applies: Homo sapiens. The method, boiled down:
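HUVECs were grown in EGM-2 medium and tested with the standard SRB growth assay following NCI Developmental Therapeutics Program Matrigel antiangiogenesis protocols. IC50 (concentration causing 50% inhibition) was calculated from plotted data.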

Data set [9] deals with HUVEC. In words: Antiangiogenic activity in HUVEC assessed as reduction of cord length at 0.01 ug/ml after 24 hrs by matrigel assay relative to control. In kind it is functional, Homo sapiens. Details: scale not given: the % may be the effect or the level left. The method, boiled down: as §1
Data set [10] relates to HUVEC. In words: Antiangiogenic activity in HUVEC assessed as reduction of number of junctions at 0.01 ug/ml after 24 hrs by matrigel assay relative to control. In kind it is functional, Homo sapiens. Details: scale not given: the % may be the effect or the level left. The method, boiled down:
as §1

Data set [11] concerns HUVEC. Nature of the data set: Antiangiogenic activity in HUVEC assessed as cell growth at 0.01 ug/ml after 24 hrs by sulforhodamine B assay relative to control. The format is functional, Homo sapiens.
Data set [12] concerns HUVEC. In words: Antiangiogenic activity in HUVEC assessed as cell growth at 0.001 ug/ml after 24 hrs by sulforhodamine B assay relative to control. In kind it is functional, Homo sapiens.
Data set [13] relates to HUVEC. In words: Antiangiogenic activity in HUVEC assessed as cell growth at 0.1 ug/ml after 24 hrs by sulforhodamine B assay relative to control. In kind it is functional, Homo sapiens.
For data set [14], the system named is HUVEC. Nature of the data set: Antiangiogenic activity in HUVEC assessed as cell growth at 1 ug/ml after 24 hrs by sulforhodamine B assay relative to control. The format is functional. The following applies: Homo sapiens, read-out: Activity.
Data set [15] is described as follows: Inhibition of purified tubulin assembly after 20 mins. The method, boiled down: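 Purified tubulin at 10 μM in 0.8 M monosodium glutamate (pH 6.6), 0.4 mM GTP and 4% (v/v) DMSO, with varying compound concentrations. Extent of assembly was measured after 20 min at 30 °C.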
The subject of data set [16] is Neisseria gonorrhoeae. In words: Antibacterial activity against Neisseria gonorrhoeae ATCC 49226 by broth microdilution method. The format is functional. The method, boiled down: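 Broth microdilution followed NCCLS standard methods. Compounds were reconstituted in sterile DMSO and diluted in the appropriate medium immediately before testing. MIC was taken as the lowest concentration giving no visible growth (optically clear). Assays were repeated on separate days.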
Background: Dilution methods test growth across graded concentrations, often in twofold steps.

The subject of another data set is SF-268. In words: Growth inhibition of human SF268 cells after 48 hrs by sulforhodamine B assay. The format is functional. The following applies: SF-268, 48 h. The method, boiled down:
as §2

The test system of another data set is SK-N-SH. In words: Growth inhibition of human SK-N-SH cells after 48 hrs by sulforhodamine B assay. In kind it is functional. The method, boiled down: as §2
Another data set deals with SK-N-AS. In words: Growth inhibition of human SK-N-AS cells after 48 hrs by sulforhodamine B assay. In kind it is functional. The method, boiled down:
as §2

The subject of the next data set is IMR-32. In words: Growth inhibition of human IMR32 cells after 48 hrs by sulforhodamine B assay. In kind it is functional. Conditions: IMR-32, 48 h. The method, boiled down:
as §2

A short description of data set [17]: Growth inhibition of human KAT4 cells after 48 hrs by sulforhodamine B assay. The following applies: KAT-4, 48 h. In kind it is functional.
For a further data set, the system named is SW-1736. Nature of the data set: Growth inhibition of human SW1736 cells after 48 hrs by sulforhodamine B assay. The format is functional. The following applies: SW-1736, 48 h.
For data set [18], the system named is HUVEC. In words: Antiangiogenic activity in HUVEC assessed as cell growth at 0.0001 ug/ml after 24 hrs by sulforhodamine B assay relative to control. In kind it is functional, Homo sapiens. Conditions: Homo sapiens, HUVEC, 24 h; read-out: Activity.
The nature of data set [19]: Displacement of [3H]colchicine from tubulin at 1 uM after 10 mins. The method, boiled down:
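[³H]colchicine binding: 1.0 μM tubulin with 5.0 μM [³H]colchicine and compound, incubated 10 min at 37 °C. The tubulin–colchicine complex was separated from unbound label by retention on DEAE-cellulose filters. Result is inhibition of radiolabel binding.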
A general note: Loss of bound radioactivity is the signal in a displacement assay; it reports binding, not function.

The test system of another data set is Micrococcus luteus. Nature of the data set: Antibacterial activity against Micrococcus luteus assessed per disc. The format is functional.
Data set [20] concerns Neisseria gonorrhoeae. Nature of the data set: Antibacterial activity against Neisseria gonorrhoeae assessed per disc. In kind it is functional.
Data set [21] in a line: Displacement of [3H]colchicine from tubulin at 5 uM after 10 mins. The method, boiled down:
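Purified tubulin 1.0 μM incubated with 5.0 μM [³H]colchicine and test compound for 10 min at 37 °C. Tubulin–colchicine complex retained on DEAE-cellulose filters to separate it from unbound label. Read-out is the percent inhibition of radiolabel binding.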

A word on the solubility: it is how much of the substance goes into solution per volume. For orientation: GI50 means the concentration that inhibits growth by half. One may read the IC50 as the concentration needed to halve the response being measured. As usually defined, the inhibition is the percentage by which the read-out fell short of the control.

SMILES strings stand for the structures. ≈ marks a conversion by molar mass, not a printed value. Calls of active or inactive are those of the source. The calls are words filed in the database; no cut-off is given here.

In the case of `COc1ccc(/C=C\c2cc(I)c(OC)c(I)c2)cc1OP(=O)(O)O`, the result with HUVEC [1] and in the data set on HUVEC [4] was inactive. Besides, the result in the data set on HUVEC [2], in the data set with HUVEC [3], in the data set with HUVEC [5] and with HUVEC [6] was Active.
The compound `COc1ccc(/C=C\c2cc(I)c(OC)c(I)c2)cc1OP(=O)([O-])[O-].[Na+].[Na+]` yielded a solubility in data set [7] of 2 mg/mL. For the same compound, in the data set on P388, the EC50 came to 0.03 µg/mL. Also, the GI50 with BXPC-3 is over 1 µg/mL; in the data set on MCF7 it was 0.066 µg/mL; with NCI-H460, 0.327 µg/mL; in the data set on KM-20L2 it was over 1 µg/mL; with DU-145, 0.242 µg/mL. The IC50 is 0.051 µg/mL in the data set with HUVEC [8] and over 40 µM in data set [15]. The Activity is 75% with HUVEC [9]; 75% with HUVEC [10]; over 100% in the data set with HUVEC [11]; over 100% with HUVEC [12]; -2% with HUVEC [13]. In addition, in the data set with HUVEC [14], the growth at 1 µg/mL is -7%. This compound also had an MIC in the data set with Neisseria gonorrhoeae [16] of 32 µg/mL.
In [7], `COc1ccc(/C=C\c2cc(I)c(OC)c(I)c2)cc1OP(=O)([O-])[O-].[K+].[K+]` yielded a solubility of 22 mg/mL. In addition, the EC50 with P388 turned out to be 0.0034 µg/mL. Further, the GI50 was found to be 0.44 µg/mL in the data set with BXPC-3; 0.05 µg/mL with MCF7; 0.053 µg/mL in the data set on SF-268; 0.046 µg/mL with NCI-H460; 0.028 µg/mL with DU-145; 0.0075 µg/mL in the data set with SK-N-SH. For the same compound, the concentration for 50% growth inhibition (GI50) with SK-N-AS was 0.002 µg/mL; in the data set with IMR-32, 0.081 µg/mL; in data set [17] it was 0.38 µg/mL; with SW-1736 it was over 10 µg/mL. Moreover, the concentration for half-maximal inhibition (IC50) in the data set on HUVEC [8] amounted to 0.0049 µg/mL. The Activity in the data set on HUVEC [9] is recorded as 75%; in the data set on HUVEC [10], 75%; with HUVEC [11] it was 33%; in the data set with HUVEC [13], 15%. Also, the growth at 0.001 µg/mL in the data set on HUVEC [12] (Homo sapiens, HUVEC, 24 h, read-out: Activity) came to 88%. Besides, the growth at 0.0001 µg/mL in the data set on HUVEC [18] is 96%. For the same compound, the MIC against Neisseria gonorrhoeae [16] was under 0.5 µg/mL.
`COc1ccc(/C=C\c2cc(OC)c(OC)c(OC)c2)cc1O` [COMBRETASTATIN A4]: the EC50 with P388 was determined as 0.0003 µg/mL (≈ 0.948 nM). The GI50 with BXPC-3 was 0.39 µg/mL (≈ 1230 nM); in the data set on SF-268, under 0.001 µg/mL; in the data set with NCI-H460, 0.0006 µg/mL (≈ 1.9 nM); in the data set with KM-20L2, 0.061 µg/mL (≈ 193 nM); with DU-145 it was 0.0008 µg/mL (≈ 2.53 nM). Also, the figures for the inhibition in data set [19] and in [21] were 81% and 95%, respectively. For the same compound, the MIC in the data set on Micrococcus luteus and against Neisseria gonorrhoeae [20] was 25 µg in each case.
